Screening data as filed in PubChem BioAssay.
Compounds with a hit are over-represented: about 2.1% of the library has one in this group of screens.
MC4R ag barr: activates human MC4R beta-arrestin recruitment | activation, % at 8.9 µM | U2OS MC4R beta-arrestin complementation, luminescence; percent of melanotan II response, DMSO zero | 360,000 compounds, 0.98% hits | P32245;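 active = activation above a per-plate cutoff, the mean activation of sample wells on that plate plus 3 SD, cut at about 8% in these data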
Target sequence (P32245 whole entry, looked up): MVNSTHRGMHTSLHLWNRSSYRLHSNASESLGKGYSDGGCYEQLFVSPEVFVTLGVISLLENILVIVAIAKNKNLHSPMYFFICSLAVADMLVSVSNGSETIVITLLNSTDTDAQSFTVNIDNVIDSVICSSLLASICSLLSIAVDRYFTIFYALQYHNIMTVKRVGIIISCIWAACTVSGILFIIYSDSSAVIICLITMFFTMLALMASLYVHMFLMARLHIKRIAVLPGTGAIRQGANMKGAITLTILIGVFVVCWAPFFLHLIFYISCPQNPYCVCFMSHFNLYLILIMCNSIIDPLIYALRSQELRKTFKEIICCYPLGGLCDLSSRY
MC4R antagonist: human MC4R antagonism in cAMP assay; 360,000 compounds, 0.48% hits; MC4R-expressing cells, MTII-stimulated cAMP, LANCE TR-FRET; inhibition, % at 6.5 µM; AID 540295;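 active = inhibition above its plate's cutoff, the mean of tested wells on that plate plus 3 SD, cut at about 29% in these data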;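 also: 0% = Melanotan II alone and 100% = Melanotan II plus saturating MCL0020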
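Material – human MC4R-expressing U2OS cells · Repeats – no replicates · Detection – TR-FRET with Eu-cAMP and labeled anti-cAMP, 671 nm · Times – compound 30 min, challenge 1 h, detection 1 h · Compound – single nominal compound dose of 6.5 µM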
F508del corr: CFTR F508del correction in bronchial cells. 350,000 compounds, 0.36% hits. CFBE cells, YFP halide quenching; stimulated with forskolin plus potentiator P3; % fluorescence drop versus neutral controls. activity (quench increase), % at 7.58 µM;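 active = mean added fluorescence quench of at least 8% versus neutral control, with both replicates also reaching 8%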;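 also: cells transiently co-express mutant CFTR-F508del with the halide-sensitive YFP; corrector assay measuring rescue of mutant channel to the surface after 24 h compound exposure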
SMARCA2 activ: SMARCA2 function activation, primary screen; 370,000 compounds, 1% hits; activation, % at 9.1 µM; MG213 cells, MMTV-luciferase reporter, dexamethasone, overnight; in the data active = activation above about 7.8%;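 also: 0% = vehicle wells and 100% = reference activator wells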
U2OS cAMP counter: U2OS forskolin cAMP inhibition counter-screen; shares compounds with MC4R antagonist; parental U2OS, LANCE TR-FRET; inhibition, % at 6.5 µM; 1,600 compounds, 26% hits;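 active = mean inhibition over triplicates above the low-control well mean plus 3 SD, set per campaign, cut at about 13% in these data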;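 also: signal is single emission at 671 nm which falls as cellular cAMP rises; 0% = forskolin-stimulated wells and 100% = buffer without forskolin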
MC4R cAMP antag: human MC4R cAMP antagonism confirmation; shares compounds with MC4R antagonist; MC4R-expressing cells, MTII-stimulated cAMP, TR-FRET; inhibition, % at 6.5 µM; 1,600 compounds, 27% hits; in the data active = inhibition above about 29%;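 also: 0% = agonist stimulated wells alone and 100% = agonist stimulated wells plus saturating reference antagonist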
The depositor's hits bear a star; . = no result given.

SMILES	MC4R ag barr	MC4R antagonist	F508del corr	SMARCA2 activ	U2OS cAMP counter	MC4R cAMP antag
CCOc1ccc(-c2ccc(SCC)nn2)cc1	1	11	-1	5	.	.
CN(C)c1ccc(/C=N/NC(=O)c2ccco2)cc1	-3	-15	-1	5	.	.
CCc1cc(=O)oc2cc(OCC(=O)NCCN3CCOCC3)c(Cl)cc12	2	10	2	-5	.	.
O=c1c2c(-c3cccs3)csc2[nH]c(=S)n1-c1ccccc1	-1	31*	.	1	18*	33*
O=C(c1cnc(Cl)c(Cl)c1)N1CCN(S(=O)(=O)c2ccc3ccccc3c2)CC1	-4	36*	-1	-4	17*	54*
CC(=O)Nc1ccc2c(c1)C(=O)N(C)[C@@H]1CC[C@@H](CC(=O)NCc3ccc(F)cc3)O[C@@H]1CO2	.	.	-3	.	.	.
COc1cc(C(=S)N2CCOCC2)ccc1OS(=O)(=O)c1ccccc1[N+](=O)[O-]	-1	33*	-2	5	-1	-5
COc1ccccc1/C=C/c1ccc2cccc(O)c2n1	-4	4	0	6	.	.
COC(=O)c1c(NC(=O)/C=C/C(=O)O)sc(C)c1-c1ccc(C)cc1	-2	6	-3	-4	.	.
O=C(NCC(c1cccs1)N1CCOCC1)c1ccccc1NS(=O)(=O)c1ccc(Cl)c([N+](=O)[O-])c1 (configuration not stated)	0	29*	-1	-2	4	5
C[C@H](CO)N1C[C@H](C)[C@H](CN(C)C(=O)c2ccccc2)OCCCC[C@H](C)Oc2ccc(NC(=O)CCC(F)(F)F)cc2C1=O	.	.	-2	.	.	.
Cc1nc(Nc2ccc(C(=O)O)cc2)nc(Nc2ccc(C(=O)O)cc2)c1[N+](=O)[O-]	-5	12	0	-4	.	.
CCCn1nnc(NC(=O)c2ccc(Br)o2)n1	-2	0	.	0	.	.
COc1ccccc1-c1cc2nc(-c3ccccc3)cc(N3CCN(C(=O)c4ccco4)CC3)n2n1	2	29*	-1	-10	-1	11
COc1ccc(CNC(=O)C[C@@H]2C[C@@H]3c4cc(NC(=O)CC5CC5)ccc4O[C@@H]3[C@@H](CO)O2)cc1	.	.	-3	.	.	.
O=C(Nc1ccccc1)c1sc(Cl)nc1-c1ccccc1	-1	17	.	-1	.	.
O=C(C#Cc1ccccc1)c1ccccc1	-1	51*	-10	-3	29*	36*
O=C(Nc1cc(F)cc(F)c1)c1sc(Cl)nc1-c1ccccc1	6	31*	0	-1	3	9
Cc1ccc(CC2C(=O)N(c3cc(Cl)ccn3)C(=O)C2C)cc1 (configuration not stated)	0	4	0	2	.	.
COc1ccc(N2CCN(C(c3cccs3)C(C)NC(=O)c3ccc4c(c3)OCO4)CC2)cc1 (configuration not stated)	1	34*	-2	-1	-3	-10
O=C(C[C@H]1C=C[C@H](NC(=O)NC2CCCC2)[C@@H](CO)O1)NCc1ccc(F)cc1	.	.	-3	.	.	.
Cc1ccc(S(=O)(=O)Nc2cccc3c2O[C@@H](CN(C)C)[C@H](C)CN([C@@H](C)CO)C3=O)cc1	.	.	-2	.	.	.
O=C(CCl)NNC(=O)c1c(O)c2ccccc2[nH]c1=O	0	31*	-4	-3	-1	-3
FC(F)Oc1ccccc1NC(=S)NCCc1ccccc1	0	32*	-2	3	-1	-6
O=C(O)C12CC3CC(C1)CC(n1ncc(NCc4ccccc4)c(Cl)c1=O)(C3)C2	2	32*	-1	4	-1	-10
SMILES	MC4R ag barr	MC4R antagonist	F508del corr	SMARCA2 activ	U2OS cAMP counter	MC4R cAMP antag
O=C(C[C@H]1C[C@H]2c3cc(NS(=O)(=O)c4ccc(F)cc4)ccc3O[C@H]2[C@H](CO)O1)NC1CCCCC1	.	.	-2	.	.	.
CCN(CC(=O)Nc1ccc(Cl)c(S(=O)(=O)N(C)C)c1)CC(=O)NC(C)C	0	30*	3	0	1	-15
O=C(NCc1nc(-c2ccccc2)no1)c1ccc2c(c1)OCO2	-1	0	.	-2	.	.
C[C@@H]1CN([C@H](C)CO)C(=O)c2cccc(NS(=O)(=O)c3cn(C)cn3)c2O[C@H]1CN(C)Cc1ccc(Oc2ccccc2)cc1	.	.	-3	.	.	.
C[C@H]1CN([C@@H](C)CO)C(=O)c2cc(NS(C)(=O)=O)ccc2O[C@H]1CN(C)Cc1ccc2c(c1)OCO2	.	.	1	.	.	.
Cc1cc(C(=O)O)ccc1-n1c(C)cc(/C=C(/C#N)C(=O)Nc2ccccc2)c1C	-1	31*	1	-2	-1	-1
CN1/C(=C\C=C2/C(=O)Oc3ccccc3C2=O)C(C)(C)c2ccccc21	.	.	4	3	.	.
CC(C)c1ccc(OCC(=O)NC(=S)Nc2ccc3c4c(cccc24)CC3)cc1	0	38*	.	-1	20*	37*
O=[N+]([O-])c1cc(S(=O)(=O)Oc2ccccc2)ccc1Cl	-3	30*	-5	-2	35*	17
O=C(c1ccc([N+](=O)[O-])cc1)N(Cc1ccc(Cl)cc1)N1C(=O)CCCC1=O	4	32*	.	-1	17*	32*
CO[C@H]1CN(C)C(=O)c2cc(NC(=O)C3CCC3)ccc2OC[C@@H](C)N(C(=O)CN(C)C)C[C@H]1C	.	.	2	.	.	.
CN(C(=O)c1ccccc1C(=O)OCC(=O)Nc1ccc(OC(F)F)cc1)c1ccccc1	2	15	-5	-2	.	.
C[C@H](CO)N1C[C@H](C)[C@H](CN(C)Cc2ccccc2)Oc2cc(C#CCN(C)C)ccc2S1(=O)=O	.	.	4	.	.	.
S=C1NC[C@H](Cc2ccccc2)N1CC1CCN(CCCC2CCCC2)CC1	4	63*	-1	4	2	0
CC1(C)Cc2c(c(N3CCOCC3)nc3sc4c(NCC5CCCO5)nnnc4c23)CS1 (configuration not stated)	1	31*	-4	5	0	-1
CC(Sc1nc2ccccc2[nH]1)C(=O)O (configuration not stated)	-2	-1	.	-2	.	.
